Assay results pooled from the literature.
Converted amounts (≈) assume the structure as drawn.

`O=c1[nH]c(CCl)nc2scc(-c3ccc(F)cc3)c12` gave an EC50 of 1500 nM (Trypanosoma brucei; parasite growth, ATP luminescence; 48 h).
`C/C(=N\N=C(/C)c1c(O)c2ccccc2oc1=O)c1c(O)c2ccccc2oc1=O` gave an MIC of 62.5 µg/mL (Penicillium verrucosum; microbial growth, broth dilution; 48 h).
`c1cc(-c2ccc3ncnc(NC4CCOCC4)c3c2)cc(N2CCOCC2)c1` gave a GI50 of 3000 nM (Trypanosoma brucei; parasite growth, SYBR Green; 48 h).
The MIC of `C[C@@H]1[C@H](O)[C@@H](C)/C=C/C=C/C=C/C=C/C=C/C=C/C=C/[C@H](O[C@@H]2O[C@H](C)[C@@H](O)[C@H](N)[C@@H]2O)C[C@@H]2O[C@](O)(C[C@@H](O)C[C@@H](O)[C@H](O)CC[C@@H](O)C[C@@H](O)CC(=O)O[C@H]1C)C[C@H](O)[C@H]2C(=O)O` is reported as less than 0.25 µM (Candida albicans; microbial growth, broth dilution; SP3902; 48 h).
The GI50 of `c1cc(-c2ccc3ncnc(Nc4ncco4)c3c2)nc(N2CCOCC2)c1` is reported as 190 nM (Trypanosoma brucei; parasite growth, SYBR Green; 48 h).
For `O=c1[nH]c(CCl)nc2scc(-c3ccc(C(F)(F)F)cc3)c12`, the EC50 was 2500 nM (Trypanosoma brucei; parasite growth, ATP luminescence; 48 h).
`COc1c(N2C[C@@H]3CCCN[C@@H]3C2)c(F)cc2c(=O)c(C(=O)O)cn(C3CC3)c12` gave an MIC90 of 64 µg/mL (≈ 159 µM) (Enterococcus faecium; microbial growth; clinical isolate).
The GI50 of `c1cc(-c2ccc3ncnc(Nc4ncco4)c3c2)nc(N2CCOCC2)n1` is reported as 230 nM (Trypanosoma brucei; parasite growth, SYBR Green; 48 h).
The EC50 of `O=c1[nH]c(CCl)nc2scc(-c3cccc(F)c3)c12` is reported as 1100 nM (Trypanosoma brucei; parasite growth, ATP luminescence; 48 h).
The MIC of `C/C(=N\CCNCCNCC/N=C(\C)c1c(O)c2ccccc2oc1=O)c1c(O)c2ccccc2oc1=O` is reported as 31.2 µg/mL (Penicillium verrucosum; microbial growth, broth dilution; 48 h).
For `FC(F)(F)c1cc(Nc2ncnc3ccc(-c4cccc(N5CCOCC5)c4)cc23)ccc1Cl`, the GI50 was 250 nM (Trypanosoma brucei; parasite growth, SYBR Green; GAMBIENSE).
The EC50 of `CCOC(=O)c1cnc2c([N+](=O)[O-])cc(C(F)(F)F)cc2c1NCCCn1ccnc1` is reported as 8000 nM (Trypanosoma brucei; parasite growth, resazurin; 72 h).
`CC(=O)N1CCN(c2ccc(OCC3COC(Cn4ccnc4)(c4ccc(Cl)cc4Cl)O3)cc2)CC1` (stereo not drawn) gave an MIC of 2 µM (Candida albicans; microbial growth, broth dilution; SP3903; 48 h).
`Cc1c2c(nn1C)CSCc1cc(n(C)n1)CSc1cc(c3ccccc3c1)OCCCc1c(C(=O)O)n(C)c3c-2c(Cl)ccc13` has an MIC50 of 12.5 µM (Enterococcus faecium; microbial growth, broth dilution; clinical isolate).
`c1cc(-c2ccc3ncnc(Nc4ncco4)c3c2)cc(N2C[C@H]3C[C@@H]2CO3)c1` gave a GI50 of 2100 nM (Trypanosoma brucei; parasite growth, SYBR Green; 48 h).
`CCOC(=O)c1cnc2c([N+](=O)[O-])cc(C(F)(F)F)cc2c1NCCc1ccccc1` gave an EC50 of greater than 10000 nM (Trypanosoma brucei; parasite growth, resazurin; 72 h).
With `CC1(C)S[C@@H]2[C@H](NC(=O)[C@H](N)c3ccccc3)C(=O)N2[C@H]1C(=O)O` the MIC50 was 128 µg/mL (Enterococcus faecium; microbial growth; clinical isolate).
The MIC of `C/C(=N\NC(=O)/N=C(\C)c1c(O)c2ccccc2oc1=O)c1c(O)c2ccccc2oc1=O` is reported as 62.5 µg/mL (Penicillium verrucosum; microbial growth, broth dilution; 48 h).
With `Clc1cccc(Nc2ncnc3ccc(-c4cccc(N5CCOCC5)c4)cc23)c1` the GI50 was 380 nM (Trypanosoma brucei; parasite growth, SYBR Green; 48 h).
`C/C(=N\CCNCC/N=C(\C)c1c(O)c2ccccc2oc1=O)c1c(O)c2ccccc2oc1=O` gave an MIC of 125 µg/mL (Penicillium verrucosum; microbial growth, broth dilution; 48 h).
With `OC(Cn1cncn1)(Cn1cncn1)c1ccc(F)cc1F` the MIC was 16 µM (Candida albicans; microbial growth, broth dilution; SP3876; 48 h).
`C/C(=N\C(=S)/N=C(\C)c1c(O)c2ccccc2oc1=O)c1c(O)c2ccccc2oc1=O` gave an MIC of 1.95 µg/mL (Penicillium verrucosum; microbial growth, broth dilution; 48 h).
For `O=c1[nH]c(CCl)nc2scc(-c3ccccc3F)c12`, the EC50 was 1000 nM (Trypanosoma brucei; parasite growth, ATP luminescence; 24 h).
With `Cn1cc(Nc2ncnc3ccc(-c4cccc(N5CCOCC5)c4)cc23)cn1` the GI50 was 250 nM (Trypanosoma brucei; parasite growth, SYBR Green; 48 h).
`CCS(=O)(=O)Oc1ccc(C=NNC(=O)CSc2nc3ccc(Cl)cc3c(=O)n2-c2ccccc2)cc1` has an inhibition zone of 3 mm (Candida albicans; microbial growth, well diffusion; 20 µg/mL).
`CC(=O)NC[C@H]1CN(c2ccc(N3CCOCC3)c(F)c2)C(=O)O1` has an MIC90 of 2 µg/mL (≈ 5.93 µM) (Enterococcus faecium; microbial growth; clinical isolate).
The GI50 of `O=[N+]([O-])c1ccc(Nc2ncnc3ccc(-c4cccc(N5CCOCC5)c4)cc23)cc1C(F)(F)F` is reported as 13 nM (Trypanosoma brucei; parasite growth, SYBR Green; GAMBIENSE).
